Measured values as given in ChEMBL document CHEMBL5120856, “New salicylic acid derivatives, double inhibitors of glycolate oxidase and lactate dehydrogenase, as effective agents decreasing oxalate production” (Eur J Med Chem, 2022).

What was measured:
2-Hydroxyacid oxidase 1 [1] = target: T1, 2-Hydroxyacid oxidase 1 (Homo sapiens, UniProt Q9UJM8); experiment: Non-competitive mixed inhibition of N-terminal His-tagged human recombinant glycolate oxidase expressed in Escherichia coli BL21 (DE3) cells assessed as inhibition constant using varying concentration of glycolate as substrate measured every 60 sec for 15 mins by Amplex red and horseradish peroxidase based fluorescence assay
T1 sequence (Q9UJM8 whole entry): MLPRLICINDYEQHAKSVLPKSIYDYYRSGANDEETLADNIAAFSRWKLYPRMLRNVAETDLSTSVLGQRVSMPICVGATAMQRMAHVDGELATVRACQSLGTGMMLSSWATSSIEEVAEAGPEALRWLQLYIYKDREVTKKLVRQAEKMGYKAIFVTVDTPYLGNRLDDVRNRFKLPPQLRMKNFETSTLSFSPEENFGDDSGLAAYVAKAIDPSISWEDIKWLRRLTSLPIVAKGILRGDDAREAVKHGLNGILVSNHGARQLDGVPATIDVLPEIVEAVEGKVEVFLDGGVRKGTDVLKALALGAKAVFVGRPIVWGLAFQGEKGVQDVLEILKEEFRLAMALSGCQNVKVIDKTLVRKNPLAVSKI

[2] = target: T2, L-lactate dehydrogenase A chain (Homo sapiens, UniProt P00338); experiment: Inhibition of human recombinant LDHA using pyruvate as substrate preincubated for 10 mins followed by substrate addition and measured every 60 sec for 10 mins in the presence of NADH by fluorescence assay
Hepatocyte [3] = experiment: Cytotoxicity against hyperoxaluric-primary hepatocyte isolated from Grhpr-knockdown PH2 C57BL/6 mouse assessed as cell death at 10 uM by MTS assay; assay type: toxicity, cell-based; conditions: hepatocytes, Grhpr-knockdown PH2 (primary hyperoxaluria type 2)
Method in brief: (§1)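 Primary hepatocytes from Agxt1-/- (PH1, 5 mM glycolate), Grhpr-/- (PH2, 10 mM glycolate) or Hoga1-/- (PH3, 10 mM hydroxyproline) mice, incubated with inhibitor at 10 μM; viability followed through the oxalate assay by MTS tetrazolium method.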

[4] = target: T2, L-lactate dehydrogenase A chain; experiment: Non-competitive inhibition of human recombinant LDHA assessed as inhibition constant using varying concentration of pyruvate as substrate preincubated for 10 mins followed by substrate addition and measured every 60 sec for 10 mins in the presence of NADH by fluorescence assay
[5] = target: T3, Prostaglandin G/H synthase 1 (Ovis aries, UniProt P05979); experiment: Inhibition of ovine COX-1 using arachidonic acid as substrate measured every 60 sec for 10 mins by fluorescence based assay
T3 sequence (P05979 whole entry): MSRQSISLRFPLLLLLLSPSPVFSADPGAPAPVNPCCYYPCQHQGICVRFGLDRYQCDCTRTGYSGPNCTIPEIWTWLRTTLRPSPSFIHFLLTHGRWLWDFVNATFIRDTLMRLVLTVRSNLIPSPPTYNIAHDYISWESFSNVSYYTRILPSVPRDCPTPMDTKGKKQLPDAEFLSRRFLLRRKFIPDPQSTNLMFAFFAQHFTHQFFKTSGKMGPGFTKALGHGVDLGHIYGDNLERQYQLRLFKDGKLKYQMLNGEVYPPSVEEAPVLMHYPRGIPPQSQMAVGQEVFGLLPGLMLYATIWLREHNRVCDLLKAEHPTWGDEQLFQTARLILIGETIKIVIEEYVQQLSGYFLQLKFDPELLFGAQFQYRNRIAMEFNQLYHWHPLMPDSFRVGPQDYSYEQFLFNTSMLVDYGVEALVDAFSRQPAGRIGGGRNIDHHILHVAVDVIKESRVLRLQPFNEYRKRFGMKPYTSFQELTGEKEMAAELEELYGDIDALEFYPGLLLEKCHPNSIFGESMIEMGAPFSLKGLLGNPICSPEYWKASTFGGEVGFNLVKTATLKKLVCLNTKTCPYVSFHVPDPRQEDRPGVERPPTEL

[6] = target: L-lactate dehydrogenase B chain (Homo sapiens, UniProt P07195); experiment: Non-competitive inhibition of human recombinant LDHB assessed as inhibition constant using varying concentration of pyruvate as substrate preincubated for 10 mins followed by substrate addition and measured every 60 sec for 10 mins in the presence of NADH by fluorescence assay
Sequence of L-lactate dehydrogenase B chain (P07195 whole entry): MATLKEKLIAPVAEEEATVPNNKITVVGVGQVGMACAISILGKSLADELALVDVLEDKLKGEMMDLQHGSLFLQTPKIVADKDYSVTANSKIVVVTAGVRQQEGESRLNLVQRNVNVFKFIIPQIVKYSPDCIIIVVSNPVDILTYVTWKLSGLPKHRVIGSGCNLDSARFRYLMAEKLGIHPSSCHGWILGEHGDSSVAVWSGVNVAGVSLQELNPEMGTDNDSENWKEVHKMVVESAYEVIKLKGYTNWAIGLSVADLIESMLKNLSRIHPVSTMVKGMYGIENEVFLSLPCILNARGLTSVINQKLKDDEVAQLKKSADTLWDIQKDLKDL

Hepatocyte [7] = experiment: Inhibition of GO/LDHA in hyperoxaluric-primary hepatocyte isolated from Hoga1-knockdown PH3 C57BL/6 mouse assessed as relative oxalate output at 10 uM measured at 24 hrs in the presence of hydroxyproline relative to control; assay type: cell-based
Method in brief: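 Hoga1-/- mouse primary hepatocytes challenged with 10 mM hydroxyproline, inhibitor 10 μM; extracellular oxalate measured by colorimetric kit 24 and 48 h after dosing, given as ratio to oxalate without inhibitor; negative values are below detection limit; mean of three/four replicates ± SD.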

2-Hydroxyacid oxidase 1 [8] = target: T4, 2-Hydroxyacid oxidase 1 (Mus musculus, UniProt Q9WU19); experiment: Inhibition of N-terminal His-tagged mouse recombinant glycolate oxidase expressed in Escherichia coli BL21 (DE3) cells using glycolate as substrate preincubated for 10 mins followed by substrate addition and measured after 10 mins by Amplex red and horseradish peroxidase based fluorescence assay
T4 sequence (Q9WU19 whole entry): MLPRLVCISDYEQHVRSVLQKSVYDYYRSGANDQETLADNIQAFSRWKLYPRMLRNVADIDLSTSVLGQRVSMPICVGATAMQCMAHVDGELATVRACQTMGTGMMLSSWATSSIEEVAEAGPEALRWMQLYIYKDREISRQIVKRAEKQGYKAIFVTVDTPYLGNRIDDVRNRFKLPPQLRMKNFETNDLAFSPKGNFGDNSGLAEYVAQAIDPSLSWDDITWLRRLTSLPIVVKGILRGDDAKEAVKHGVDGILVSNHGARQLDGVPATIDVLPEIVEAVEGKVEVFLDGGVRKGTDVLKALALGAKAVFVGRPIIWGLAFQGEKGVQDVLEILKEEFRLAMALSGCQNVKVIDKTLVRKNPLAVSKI

Hepatocyte [9] = experiment: Cytotoxicity against hyperoxaluric-primary hepatocyte isolated from Agxt1-knockdown PH1 C57BL/6 mouse assessed as cell death at 10 uM by MTS assay; assay type: toxicity, cell-based; conditions: hepatocytes, Agxt1-knockdown PH1, 10 µM; method in brief: as §1
Hepatocyte [10] = experiment: Inhibition of GO/LDHA in hyperoxaluric-primary hepatocyte isolated from Grhpr-knockdown PH2 C57BL/6 mouse assessed as relative oxalate output at 10 uM measured at 24 hrs in the presence of glycolate relative to control; assay type: cell-based
Method in brief: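 Grhpr-/- mouse primary hepatocytes cultured with 10 mM glycolate, inhibitor at 10 μM; extracellular oxalate determined colorimetrically at 24 and 48 h post-treatment, expressed relative to untreated medium (RO); negative RO means below detection limit; three/four replicates, mean ± SD.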

Hepatocyte [11] = experiment: Inhibition of GO/LDHA in hyperoxaluric-primary hepatocyte isolated from Agxt1 knockdown PH1 C57BL/6 mouse assessed as relative oxalate output at 10 uM measured at 48 hrs in the presence of glycolate relative to control; assay type: cell-based
Method in brief: (§2)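 Agxt1-/- mouse primary hepatocytes cultured with 5 mM glycolate, inhibitor at 10 μM; extracellular oxalate measured by colorimetric kit 24 and 48 h after inhibitor addition; relative oxalate = oxalate with inhibitor over oxalate without inhibitor; negative values mean below detection limit; mean of three/four replicates ± SD.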

Hepatocyte [12] = experiment: Inhibition of GO/LDHA in hyperoxaluric-primary hepatocyte isolated from Agxt1 knockdown PH1 C57BL/6 mouse assessed as relative oxalate output at 10 uM measured at 24 hrs in the presence of glycolate relative to control; assay type: cell-based; method in brief: as §2
HEK293 = experiment: Cytotoxicity against HEK293 cells assessed as reduction in cell viability upto 50 uM measured after 48 hrs by MTT assay; assay type: toxicity, cell-based; conditions: human, hek293, 48 h

- Ki (2-Hydroxyacid oxidase 1 [1]): 2300 nM
- IC50 [2]: 400 nM
- Ki [4]: 90 nM
- IC50 [5]: 24000 nM
- Ki [6]: 700 nM
- IC50 (2-Hydroxyacid oxidase 1 [8]): 1800 nM
Structure (SMILES): N.N.O=C(O)c1cc(-c2ccc(CN(Cc3ccccc3)Cc3ccc(-c4ccc(O)c(C(=O)O)c4)o3)o2)ccc1O
- Activity (Hepatocyte [3]): Non-Toxic
- fold change (FC) (Hepatocyte [7]): 0.41
- Activity (Hepatocyte [9]): Non-Toxic
- fold change (FC) (Hepatocyte [10]): 0.59
- fold change (FC) (Hepatocyte [11]): 0.76
- fold change (FC) (Hepatocyte [12]): 0.66
- Activity (HEK293): Non-Toxic
